Yeast fitness data for 37 variants are collected here from the RNAGym collection of RNA variant scans (doi:10.1126/science.aae0568).

This sample holds only a part of the variants without activity.

B1: tRNA (parent)
chain: GUUCCGUUGGCGUAAUGGUAACGCGUCUCCCUCCUAAGGAGAAGACUGCGGGUUCGAGUCCCGUACGGAACG

In this data set the parent is B1. Briefly: yeast fitness relative to wild type (ratio to wild type); higher = fitter; tRNA-Arg(CCU), competitive growth, 37 C, YPD. The procedure, abridged:
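For this measurement, the tRNA-Arg(CCU) gene was varied by chemical synthesis at a 3% per-site mutation rate across 69 sites, and each variant was placed at the native genomic locus in Saccharomyces cerevisiae. The pooled strains went through a 24-hour competition in YPD at 37°C in six parallel replicates, with amplicons from start and end populations read by 100-nucleotide paired-end sequencing. Darwinian fitness relative to wild type followed from the change in each genotype's frequency. Genotypes needed ≥ 100 starting reads, and estimates < 0.5 were set to 0.5.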
GUCCCGUUGGCGUAAUGGUAGCGCGUCUCACUGCUAAGGAGAAGACUGCGGGUUCGAGACCCGUAUGGAACG [U3C A21G C30A C33G U59A C66U]: the yeast fitness is ≤ 0.5.
As for GUCCCGUUGGCGUCAUGGUAGUGCGUCUCCCUCCUAUGGAGAAGACUGAGGGUUCGAGUGCCGUACGGAACG [U3C A14C A21G C22U A37U C49A C60G], the yeast fitness was ≤ 0.5.
Regarding GUCCCGUUGGCGUAAUGGUAACGCGUCUCCCUCCUAGGGAGCAGACUGCGGGUUCGAGUCCCGUCCGGCACG [U3C A37G A42C A65C A69C], the yeast fitness is ≤ 0.5.
The value for GUCCCGUUGGCGUAUGGGAAACGCGUCUCCCUCCUAAGGAGACGACUGCGGGUUCGUGUCCCGUACGGAACG [U3C A15U U16G U19A A43C A57U] was ≤ 0.5.
GUCCCGUUGGCGUAAUGGUAACGCGUCUCCCUCCUUAGAAGAAGACUGCGGAUUCGAGUCCCGUACGGAACG [U3C A36U G39A G52A]: the yeast fitness was ≤ 0.5.
For the variant GUCCCGUUGGCGUACUGGUAACGCGUCUCCCUCCUAAAGAGAAGACUGCGGGUACGUGUCCCGUACGGAACG [U3C A15C G38A U54A A57U], the yeast fitness was ≤ 0.5.
With GUACCGUUGGCGUAAUGGUAACGCGACUCCCUCCUAAGGAGAAGACUGCGGGUUCGACUCCCAUACGGAACG [U3A U26A G58C G63A], the yeast fitness was ≤ 0.5.
To GUCCCGUUGGCGUAAUGGUAUCGCGUCUCCCUCCUAAGGAGAAGACUGCGGGUUCGAGUCCCGUACGGAACG [U3C A21U] belongs 0.642; to GUACCGUUGGCGUAAUGGAAACGCGUCUCCCUCCUAAGGAGAAGACUGCGGGUUCGACUCCCGUACGGAACG [U3A U19A G58C], 0.675; to GUACCGUUGGCGUAAUGGUAACGCGCCUCCCUCCUAAGGAGAAGACUGCGGGCUCGAGUCCCGUACGGAACG [U3A U26C U53C], ≤ 0.5.
With GUACCGUUGGCGUAAUGGUAACGCGUCACCCUCCUAAGGAGAAGACUGCGGGUUCGAGUCCCGUACGGAACG [U3A U28A], the yeast fitness came to 0.865.
For the variant GUCCCGUUGGCGUAAUGGUACUGCGUCUCCUUUCUAAGGAGAAGACUGCGGGUUCGAGUCCCGUACGGAACG [U3C A21C C22U C31U C33U], the yeast fitness was ≤ 0.5.
With GUCCCGUUGGCGUACUGGUGACGCGUCUCCCUCCUAAGGAGAAGACUGCGGGUUCGAGUCCCGUACGGAACG [U3C A15C A20G], the yeast fitness is ≤ 0.5.
In the case of GUACCGUUGGCGUAAUGGCAACGCGUCUACCUCCUUAGGAGAAGACUGCGGGUUCGAGUCCCGUACGGAACG [U3A U19C C29A A36U], the yeast fitness is ≤ 0.5.
Regarding GUCCCGUUGGCGUAAUGGUAGCGCGUCUGCCUCCUAAGGAGAAGACUGCGGGUUCGAGUCCCGUACGGAACG [U3C A21G C29G], the yeast fitness was ≤ 0.5.
As to GUACCGUUGGCGUAAUGGGAACGCAUCUCCCUCCUAAGGAGAAGACUGCGGGUUCGAGUCCCGUACAGAACG [U3A U19G G25A G67A], the yeast fitness is 0.56.
As to GUCCCGUUGGCGUACUGGUAACGCGUCUCCCUCCUAAGGAGAAGACUGCGGGUUCGAGUCCCGUACGGAACG [U3C A15C], the yeast fitness is 0.695.
To GUCCCGUUGGCGUAUUGGUAACGCGUCUCUCUCCUAAGGAGAAGACUGCGGGUUCGAGUCCCGUACGGAACG [U3C A15U C30U] belongs 0.57; to GUCCCGUUGGCGUAAUGGUAACGCGUCUCCCUCCUAAGGGGAAGAAUGCGGGUUCGAGUCCCGUACGGCACG [U3C A40G C46A A69C], 0.706.
Take GUCCCGUUGGCGUAAUGGUAACGCGUCUCCCUCCUAUGGAGAAGACUGCGGGUUCGAGUCCCGUACGGAACG [U3C A37U]: the yeast fitness came to 0.806.
Regarding GUCCCGUUGGCGUAAUGGUAACGCGUCUCCCUCCUAGGGAGAAGACUGCGGGUUCGAGUCCCGUACGGAACG [U3C A37G], the yeast fitness worked out at 0.784.
Turning to GUCCCGUUGGCGUACUCGUAACGAGUCUCCUUCCCAAGGAGAAGACUGCGGGUUCGAGUCCCGUACGAAACG [U3C A15C G17C C24A C31U U35C G68A], the yeast fitness was ≤ 0.5.
For the variant GUCCCGUUGGCGUCAUGGUAACGCGUCUCCCUCCUAAGGAGAAGCCUGCGGGUUCGAGUCCCGUCCGGAACG [U3C A14C A45C A65C], the yeast fitness was ≤ 0.5.
Take GUCCCGUUGGCGUAAUGGUAACGCGUCUCCCUCCUGAGGAGAAGACUGCGGGUUCGAGUCCCGUACGGAACG [U3C A36G]: the yeast fitness came to 0.91.
On to GUCCCGUUGGCGUAAUGGUCACCCGUCUCCCUCCUAAGGAGAAGACUGCGGGUUCGAGUCCCGUACGGAACG [U3C A20C G23C], for which the yeast fitness is ≤ 0.5.
For GUACCGUUGGCGUAAUGGAAACGCGUCUCCCUCCUAAGGAGAAGAAUGCGGGUUCAAGUCCCGUACGGAACG [U3A U19A C46A G56A], the yeast fitness was 0.564.
GUACCGUUGGCGUAAUGGUAACGCGUCUCCCACCUAAGGAGAAGACUGCGGGUUCGAGUCCCGUACGGAACG [U3A U32A]: the yeast fitness was determined as 0.74.
Take GUACCGUUGGCGUAAUGGCAACGUGUCUCCCUCCUAGGGAGAAGACUGCGGGUUCGAGUGCCGUACGGAACG [U3A U19C C24U A37G C60G]: the yeast fitness is ≤ 0.5.
For GUCCCGUUGGCGUAAUGGUAACGCGUCUCCCUCCUUAGGAGAAGACUGCGGGUUCGAGUCCUGUACGGAACG [U3C A36U C62U], the yeast fitness stood at 0.553.
For the variant GUCCCGUUGGCGUGAUGGUAACGAGUCUCCCUCCUAAGGAGAAAACUGCGGGUUCGAGUCCCGUCCGGAACG [U3C A14G C24A G44A A65C], the yeast fitness is ≤ 0.5.
On to GUCCCGUUGGCGUAAUGGUAUCGCGUCUCCCUCCUAAGGAGAAGACUGCGGGUUCGAGUCCCGUAGGGAACG [U3C A21U C66G], for which the yeast fitness was ≤ 0.5.
In the case of GUACCGUUGGCGUAAUGGUAACGCGUCUCCCUCCUAAGGAGAAGACUGCGGGCCCGAGUCCCGUACGGAACG [U3A U53C U54C], the yeast fitness was ≤ 0.5.
GUCCCGUUGGCGUAAUGGUUACGCGUCUCCCUCCUAAGGAGAAGACUGCGGGUUCGAGUCCCGUACGGACCG [U3C A20U A70C]: the yeast fitness was determined as 0.59.
Consider GUACCGUUGGCGUAAUGGAAACGCGUCUCCCUUCUAAGGAGAAGACUGCGGCUUCGAGUCCCGUGCGGAACG [U3A U19A C33U G52C A65G], for which the yeast fitness is ≤ 0.5.
For GUCCCGUUGGCGUAAUGGUUACGCGUCUCCCUCCUAAGGAGAAGACUGCGGGUUCGAGUCCCGUACGUGACG [U3C A20U G68U A69G], the yeast fitness was 0.99.
In the case of GUACCGUUGGCGUAAUGGUAACGCGUCUCCCGCCUAAGGAGAAGACUGCGGGUUCAAGUCCCGUACGUUACG [U3A U32G G56A G68U A69U], the yeast fitness is ≤ 0.5.
As for GUCCCGUUGGCGUAGUGGUAACGCGUCUACCUCCUAAGGUGAAGACUGCGGGUUGGAGUCGCGUACGGAACG [U3C A15G C29A A40U C55G C61G], the yeast fitness was ≤ 0.5.
